Experimental data taken from ChEMBL document CHEMBL1255243, “Resistance of Porphyromonas gingivalis ATCC 33277 to direct killing by antimicrobial peptides is protease independent” (2008).
Activity calls are given as the source filed them. No cut-off for these calls is given here.

How the values were obtained:
Escherichia coli [1] = test: Antibacterial activity against Escherichia coli ATCC 25922 assessed as growth inhibition at 100 ug/ml following preincubation of compound with supernatant of Aggregatibacter actinomycetemcommitans ATCC 29523; type: functional, organism-based
In short: (§1)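 Peptide preincubated with filter-sterilized stationary-phase culture supernatant (20% final) for set times, then 10 µl added to 190 µl E. coli overnight culture (diluted 1:5,000 in BHI, sonicated 1 min); peptide 100 μg/ml final on cells; aerobic growth; OD650 read; % inhibition relative to no-peptide (0%) and medium-preincubated peptide (100%); three independent experiments in triplicate, mean ± SD.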

Streptococcus mutans [2] = test: Antibacterial activity against Streptococcus mutans ATCC 27351 assessed as growth inhibition at 100 ug/ml following preincubation of compound with supernatant of Aggregatibacter actinomycetemcommitans ATCC 29523; type: functional, organism-based
In short: (§2)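 Peptide at 100 μg/ml incubated with filter-sterilized stationary-phase culture supernatant (20% final) for set times; 10 µl added to 190 µl S. mutans overnight culture diluted 1:10 in BHI and sonicated 1 min; grown at 37°C, 5% CO2; OD650 read; % inhibition relative to no-peptide (0%) and medium-preincubated peptide (100%); three experiments in triplicate, mean ± SD.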

Streptococcus mutans [3] = test: Antibacterial activity against Streptococcus mutans ATCC 27351 assessed as growth inhibition at 100 ug/ml following preincubation of compound with supernatant of Porphyromonas gingivalis ATCC 33277; type: functional, organism-based; in short: as §2
Porphyromonas gingivalis [4] = test: Antibacterial activity against protease deficient Porphyromonas gingivalis KDP136; type: functional
Escherichia coli [5] = test: Antibacterial activity against Escherichia coli ATCC 25922 assessed as growth inhibition at 100 ug/ml following preincubation of compound with supernatant of Porphyromonas gingivalis ATCC 33277; type: functional, organism-based; in short: as §1
Streptococcus mutans [6] = test: Antibacterial activity against Streptococcus mutans ATCC 27351 assessed as growth inhibition at 5 ug/ml following preincubation of compound with supernatant of Aggregatibacter actinomycetemcommitans ATCC 29523; type: functional, organism-based
In short: (§3)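 Stationary-phase P. gingivalis or A. actinomycetemcomitans cultures were spun 10 min at 10,000 × g and the supernatant filter-sterilised (0.2 μm). Peptide was preincubated with 20% (final) filtrate for varying times. It was then added to S. mutans (overnight culture diluted 1:10 in BHI, bath-sonicated 1 min), grown at 37°C in 5% CO2, and read at OD650. % inhibition: no-peptide = 0%, fresh-medium-preincubated peptide = 100%. Mean ± SD, three independent experiments.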

Porphyromonas gingivalis [7] = test: Binding affinity to membranes of Porphyromonas gingivalis KDP136 using Alexa Fluor-labeled compound at 0.8 mg/ml by fluorimetric assay
Streptococcus mutans [8] = test: Antibacterial activity against Streptococcus mutans assessed as growth inhibition at 5 ug/ml following preincubation of compound with supernatant of Aggregatibacter actinomycetemcommitans ATCC 29523
Porphyromonas gingivalis [9] = test: Antibacterial activity against Porphyromonas gingivalis ATCC 33277; type: functional, organism-based
In short: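 Increasing amounts of peptide were added to a growing anaerobic P. gingivalis culture. Percent growth inhibition was calculated relative to untreated cells (0%). Means ± SD of three independent experiments.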

Streptococcus mutans [10] = test: Antibacterial activity against Streptococcus mutans assessed as growth inhibition at 5 ug/ml following preincubation of compound with supernatant of Porphyromonas gingivalis ATCC 33277
Streptococcus mutans [11] = test: Antibacterial activity against Streptococcus mutans ATCC 27351 assessed as growth inhibition at 5 ug/ml following preincubation of compound with supernatant of Porphyromonas gingivalis ATCC 33277; type: functional, organism-based; in short: as §3
Streptococcus mutans [12] = test: Antibacterial activity against Streptococcus mutans assessed as growth inhibition at 40 ug/ml following preincubation of compound with supernatant of Aggregatibacter actinomycetemcommitans ATCC 29523
Streptococcus mutans [13] = test: Antibacterial activity against Streptococcus mutans ATCC 27351 assessed as growth inhibition at 40 ug/ml following preincubation of compound with supernatant of Porphyromonas gingivalis ATCC 33277; type: functional, organism-based; in short: as §3
Streptococcus mutans [14] = test: Antibacterial activity against Streptococcus mutans assessed as growth inhibition at 40 ug/ml following preincubation of compound with supernatant of Porphyromonas gingivalis ATCC 33277
Streptococcus mutans [15] = test: Antibacterial activity against Streptococcus mutans ATCC 27351 assessed as growth inhibition at 40 ug/ml following preincubation of compound with supernatant of Aggregatibacter actinomycetemcommitans ATCC 29523; type: functional, organism-based; in short: as §3

CC[C@H](C)[C@H](NC(=O)[C@H](CCCCN)NC(=O)[C@H](CCC(=O)O)NC(=O)[C@H](CCCCN)NC(=O)[C@H](CO)NC(=O)[C@H](CCCCN)NC(=O)[C@H](CCCNC(=N)N)NC(=O)[C@H](Cc1ccccc1)NC(=O)[C@H](Cc1ccccc1)NC(=O)[C@H](CC(=O)O)NC(=O)CNC(=O)[C@H](CC(C)C)NC(=O)[C@@H](N)CC(C)C)C(=O)NCC(=O)N[C@@H](CCCCN)C(=O)N[C@@H](CCC(=O)O)C(=O)N[C@@H](Cc1ccccc1)C(=O)N[C@@H](CCCCN)C(=O)N[C@@H](CCCNC(=N)N)C(=O)N[C@H](C(=O)N[C@H](C(=O)N[C@@H](CCC(N)=O)C(=O)N[C@@H](CCCNC(=N)N)C(=O)N[C@H](C(=O)N[C@@H](CCCCN)C(=O)N[C@@H](CC(=O)O)C(=O)N[C@@H](Cc1ccccc1)C(=O)N[C@@H](CC(C)C)C(=O)N[C@@H](CCCNC(=N)N)C(=O)N[C@@H](CC(N)=O)C(=O)N[C@@H](CC(C)C)C(=O)N[C@H](C(=O)N1CCC[C@H]1C(=O)N[C@@H](CCCNC(=N)N)C(=O)N[C@H](C(=O)N[C@@H](CCC(=O)O)C(=O)N[C@@H](CO)C(=O)O)[C@@H](C)O)C(C)C)[C@@H](C)CC)C(C)C)[C@@H](C)CC [CATHELICIDIN]
Activity (Escherichia coli [1]): Active | Activity (Streptococcus mutans [2]): Active | Activity (Streptococcus mutans [3]): inactive | MIC (Porphyromonas gingivalis [4]): > 200 µg/mL | Activity (Escherichia coli [5]): inactive

H-ALWKTLLKKVLKAAA-NH2
Activity (Streptococcus mutans [6]): Active | Activity (Porphyromonas gingivalis [7]): inactive | Activity (Streptococcus mutans [8]): Active | Activity (Porphyromonas gingivalis [9]): inactive | Activity (Streptococcus mutans [10]): inactive | Activity (Streptococcus mutans [11]): inactive

H-KRLFKKLLFSLRKY-NH2
Activity (Streptococcus mutans [12]): Active | Activity (Streptococcus mutans [13]): inactive | Activity (Streptococcus mutans [14]): inactive | Activity (Streptococcus mutans [15]): Active
